In ChEMBL document CHEMBL3351549, “Discovery of a Potent and Selective BCL-XL Inhibitor with in Vivo Activity” (ACS Med Chem Lett, 2014):
The source made the active and inactive calls. No cut-off for these calls is given here.

What was measured:
[1] = biological target: Apoptosis regulator Bcl-2 (Homo sapiens, UniProt P10415); experiment: Inhibition of BCL-2 (unknown origin) incubated for 1 hr by TR-FRET assay
[2] = biological target: T1, Bcl-2-like protein 1 (Homo sapiens, UniProt Q07817); experiment: Inhibition of BCL-XL (unknown origin) incubated for 1 hr by TR-FRET assay
[3] = biological target: T1, Bcl-2-like protein 1; experiment: Inhibition of BCL-XL (unknown origin) incubated for 1 hr in presence of 1% human serum by TR-FRET assay
[4] = Cytotoxicity against BCL-XL-dependent human NCI-H146 cells in presence of 10% human serum incubated for 48 hrs by Cell titerGlo reagent based assay; assay type: functional; conditions: NCI-H146, 48 h
[5] = Cytotoxicity against BCL-XL-dependent human NCI-H146 cells in presence of 10% human serum
[6] = biological target: T1, Bcl-2-like protein 1; experiment: Binding affinity to BCL-XL (unknown origin)
[7] = Antitumor activity against BCL-XL-dependent human NCI-H146 cells xenografted in SCID-Beige mouse assessed as tumor growth inhibition at 5 mg/kg, ip for 14 days; assay type: functional; conditions: route intraperitoneal
In short: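 Female SCID-Beige mice carried subcutaneous NCI-H146 xenografts and were dosed at 5 mg/kg IP QD ×14, or with an equal volume of vehicle (5% DMSO/10% EtOH/20% Cremophor ELP/65% DSW). There were 5 mice per time point. Tumor volume was calculated as W²·L·0.5 from perpendicular diameters and tracked over time. Treated and untreated groups were compared by Student's t test (p < 0.05).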

[8] = AUC in SCID-Beige mouse at 5 mg/kg, ip; assay type: ADME, organism-based; set-up: dose 5 mg/kg, route intraperitoneal; conditions: plasma
In short: (§1)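 Nontumor-bearing SCID-Beige mice got a single IP dose of 5 mg/kg. Vehicle was 5% DMSO, 10% EtOH, 20% Cremophor ELP and 65% DSW. Pharmacokinetic parameters were taken from plasma exposure after the single dose.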

[9] = Tmax in SCID-Beige mouse at 5 mg/kg, ip; assay type: ADME, organism-based; set-up: dose 5 mg/kg, route intraperitoneal; conditions: in vivo; in short: as §1
[10] = Cmax in SCID-Beige mouse at 5 mg/kg, ip; assay type: ADME, organism-based; set-up: dose 5 mg/kg, route intraperitoneal; conditions: in vivo; in short: as §1
[11] = system: Mus musculus; experiment: Reduction in platelets count in SCID-Beige mouse at 5 mg/kg, ip after 72 hrs; assay type: functional, organism-based; set-up: dose 5 mg/kg
In short: (§2)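 Nontumor-bearing female SCID-Beige mice received a single IP dose of 5 mg/kg in the 5% DMSO/10% EtOH/20% Cremophor ELP/65% DSW vehicle. Blood was taken by retro-orbital bleed at regular intervals after dosing and platelets were counted.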

[12] = system: Mus musculus; experiment: Reduction in platelets count in SCID-Beige mouse at 5 mg/kg, ip after 6 hrs; assay type: functional, organism-based; set-up: dose 5 mg/kg; in short: as §2
[13] = biological target: T2, Bcl-2-like protein 2 (Homo sapiens, UniProt Q92843); experiment: Binding affinity to BCL-W (unknown origin)
T2 sequence (Q92843 whole entry): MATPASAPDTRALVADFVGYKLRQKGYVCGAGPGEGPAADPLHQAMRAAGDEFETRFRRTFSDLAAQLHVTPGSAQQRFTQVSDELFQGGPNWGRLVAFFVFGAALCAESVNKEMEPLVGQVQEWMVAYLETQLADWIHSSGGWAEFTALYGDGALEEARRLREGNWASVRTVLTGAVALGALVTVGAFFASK

[14] = Drug concentration in SCID-Beige mouse at 5 mg/kg, ip after 12 hrs; assay type: ADME, organism-based; set-up: dose 5 mg/kg, route intraperitoneal; conditions: in vivo, read-out: Drug uptake; in short: as §1
[15] = biological target: Induced myeloid leukemia cell differentiation protein Mcl-1 (Homo sapiens, UniProt Q07820); experiment: Binding affinity to MCL1 (unknown origin)
Sequence of Induced myeloid leukemia cell differentiation protein Mcl-1 (Q07820 whole entry): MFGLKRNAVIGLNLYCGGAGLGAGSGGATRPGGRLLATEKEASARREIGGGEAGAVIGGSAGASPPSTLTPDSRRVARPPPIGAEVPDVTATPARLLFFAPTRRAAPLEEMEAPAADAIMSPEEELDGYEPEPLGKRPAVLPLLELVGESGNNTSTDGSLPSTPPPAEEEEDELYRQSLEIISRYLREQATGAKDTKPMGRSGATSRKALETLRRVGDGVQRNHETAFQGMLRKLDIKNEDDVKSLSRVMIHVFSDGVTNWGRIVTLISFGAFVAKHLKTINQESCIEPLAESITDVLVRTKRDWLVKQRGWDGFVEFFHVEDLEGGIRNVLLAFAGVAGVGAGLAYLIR

T1 sequence (Q07817 whole entry): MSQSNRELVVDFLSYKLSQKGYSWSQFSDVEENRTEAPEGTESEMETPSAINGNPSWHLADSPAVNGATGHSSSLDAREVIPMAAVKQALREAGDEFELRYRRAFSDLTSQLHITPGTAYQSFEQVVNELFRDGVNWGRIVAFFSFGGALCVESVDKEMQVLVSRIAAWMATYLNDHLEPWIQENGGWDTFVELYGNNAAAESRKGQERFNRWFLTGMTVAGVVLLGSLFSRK
Sequence of Apoptosis regulator Bcl-2 (P10415 whole entry): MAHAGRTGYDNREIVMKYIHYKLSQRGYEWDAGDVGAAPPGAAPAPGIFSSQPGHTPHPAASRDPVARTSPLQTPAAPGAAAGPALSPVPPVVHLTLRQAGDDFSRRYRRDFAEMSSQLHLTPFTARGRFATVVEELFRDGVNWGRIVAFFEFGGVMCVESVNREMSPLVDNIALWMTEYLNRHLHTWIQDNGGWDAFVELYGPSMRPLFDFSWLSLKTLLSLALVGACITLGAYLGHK

| SMILES | Ki [1] [nM] | Ki [2] [nM] | Ki [3] [nM] | EC50 [4] [nM] | further results |
| --- | --- | --- | --- | --- | --- |
| O=C(Nc1nc2ccccc2s1)c1cccc2c1CN(c1nc(C(=O)O)c(CCOc3ccc(-n4ncc5cncnc54)cc3)s1)CC2 [A-1107969] | 90 | 12.4 | 320 | – | – |
| CN(C)CC#Cc1cc(F)c(OCCCc2sc(N3CCc4cccc(C(=O)Nc5nc6ccccc6s5)c4C3)nc2C(=O)O)cc1F | 90 | 0.03 | 0.33 | 126 | – |
| O=C(Nc1nc2ccccc2s1)c1cccc2c1CN(c1nc(C(=O)O)c(CCCCOc3ccc(-n4ncc5cncnc54)cc3)s1)CC2 | – | – | 55.4 | – | – |
| CN(C)CC#Cc1ccc(OCCCc2sc(N3CCc4cccc(C(=O)Nc5nc6ccccc6s5)c4C3)nc2C(=O)O)cc1F | 88 | 0.01 | 1.12 | 51 | – |
| NCc1ccc(OCCCc2sc(-c3ccc4c(c3)/C(=N/Nc3nc5ccccc5s3)CCC4)nc2C(=O)O)cc1 | – | – | – | – | EC50 [5]: 550 nM |
| O=C(Nc1nc2ccccc2s1)c1cccc2c1CN(c1nc(C(=O)O)c(CCCOc3ccc(-n4cccn4)cc3)s1)CC2 | 150 | < 0.01 | 0.99 | – | – |
| CN(C)CC#Cc1ccc(OCCCc2sc(N3CCc4cccc(C(=O)Nc5nc6ccccc6s5)c4C3)nc2C(=O)O)cc1 | – | 0.02 | 0.28 | 600 | – |
| O=C(Nc1nc2ccccc2s1)c1cccc2c1CN(c1nc(C(=O)O)c(CCCOc3ccc(-n4ncc5cncnc54)cc3)s1)CC2 | 170 | 0.042 | 0.38 | – | – |
| c1ccc(-n2ncc3cncnc32)cc1 | – | – | – | – | Kd [6]: 4 mM |
| O=C(Nc1nc2ccccc2s1)c1cccc2c1CN(c1nc(C(=O)O)c(CCOc3cccc(-n4ncc5cncnc54)c3)s1)CC2 | 100 | 2.22 | 41.1 | – | – |
| CN(C)CC#Cc1ccc(OCCCc2sc(N3CCc4cccc(C(=O)Nc5nc6ccccc6s5)c4C3)nc2C(=O)O)c(F)c1 [A-1155463] | 80 | < 0.01 | 0.1 | 65 | Imax [7]: 44%; AUC [8]: 9.19 µM·h; Tmax [9]: 2 h; Cmax [10]: 1800 nM; inhibition [11]: inactive; inhibition [12]: Active; Ki [13]: 19 nM; concentration at 12 h [14]: 180 nM; Ki [15]: > 440 nM |
| CN(C)CC#Cc1ccc(OCCCc2sc(N3CCc4cccc(C(=O)Nc5nc6ccccc6s5)c4C3)nc2C(=O)O)c(Cl)c1 | 280 | – | 0.41 | 180 | – |
| CN(C)CCCNc1ncnc2c1cnn2-c1ccc(OCCCc2sc(N3CCc4cccc(C(=O)Nc5nc6ccccc6s5)c4C3)nc2C(=O)O)cc1 | 240 | < 0.01 | – | – | – |
| O=C(Nc1nc2ccccc2s1)c1cccc2c1CN(c1nc(C(=O)O)c(CCCOc3cccc(-n4ncc5cncnc54)c3)s1)CC2 | 220 | 0.34 | 10.4 | – | – |
| CN1CCN(CCCNc2ncnc3c2cnn3-c2ccc(OCCCc3sc(N4CCc5cccc(C(=O)Nc6nc7ccccc7s6)c5C4)nc3C(=O)O)cc2)CC1 | – | < 0.01 | 0.03 | – | – |
